# Assay results from publication PMC5432128 (Environment international, 2017).
# Where “and” joins values, the source holds several entries; their conditions need not be identical. Identical values can stand only once. Like-named read-outs stand apart in the source and are kept apart here.
# Experiments:
# [1] = cited from earlier work; for recovery of radioactivity in the urine: rats, ref Powles et al. 1992
# [2] = tested on: second instar larvae of S. frugiperda; test: Insect bioassay, diet surface contamination method; assay type: in vivo; conditions: for mortality / insecticidal activity: 2nd instar larvae, doses as high as 100 μg/mL (24-fold higher than fipronil LC50)
# [3] = target: α1β3γ2L GABAA receptors (Homo sapiens, UniProt P14867+P18507+P28472); assay type: cell-based; conditions: for EC50: 25 μM GABA, -80 mV
# Sequence of α1β3γ2L GABAA receptors (P14867 28-456): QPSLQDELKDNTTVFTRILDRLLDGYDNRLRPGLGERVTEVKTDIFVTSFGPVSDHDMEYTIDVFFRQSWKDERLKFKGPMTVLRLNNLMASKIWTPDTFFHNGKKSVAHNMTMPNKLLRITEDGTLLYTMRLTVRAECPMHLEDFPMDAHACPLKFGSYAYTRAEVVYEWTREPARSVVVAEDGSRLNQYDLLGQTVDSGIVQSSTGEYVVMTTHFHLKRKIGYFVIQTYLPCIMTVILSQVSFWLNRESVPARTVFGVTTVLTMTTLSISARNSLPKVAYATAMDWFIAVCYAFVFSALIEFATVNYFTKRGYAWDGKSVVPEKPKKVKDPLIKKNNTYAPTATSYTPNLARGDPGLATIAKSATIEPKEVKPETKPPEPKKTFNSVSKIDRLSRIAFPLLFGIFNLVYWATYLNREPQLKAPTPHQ
# Sequence of α1β3γ2L GABAA receptors (P28472 26-473): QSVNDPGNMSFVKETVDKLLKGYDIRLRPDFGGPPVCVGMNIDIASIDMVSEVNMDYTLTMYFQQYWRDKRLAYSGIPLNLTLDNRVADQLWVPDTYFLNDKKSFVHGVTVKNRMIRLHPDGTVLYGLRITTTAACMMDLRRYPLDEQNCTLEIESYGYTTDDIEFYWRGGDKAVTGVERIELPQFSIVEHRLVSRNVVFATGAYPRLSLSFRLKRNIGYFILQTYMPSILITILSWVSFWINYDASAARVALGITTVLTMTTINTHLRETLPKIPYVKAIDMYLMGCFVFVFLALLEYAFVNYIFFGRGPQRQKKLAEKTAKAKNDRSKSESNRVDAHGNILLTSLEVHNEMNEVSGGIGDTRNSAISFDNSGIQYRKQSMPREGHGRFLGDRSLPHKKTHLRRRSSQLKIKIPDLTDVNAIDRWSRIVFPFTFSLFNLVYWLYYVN
# Sequence of α1β3γ2L GABAA receptors (P18507 40-475): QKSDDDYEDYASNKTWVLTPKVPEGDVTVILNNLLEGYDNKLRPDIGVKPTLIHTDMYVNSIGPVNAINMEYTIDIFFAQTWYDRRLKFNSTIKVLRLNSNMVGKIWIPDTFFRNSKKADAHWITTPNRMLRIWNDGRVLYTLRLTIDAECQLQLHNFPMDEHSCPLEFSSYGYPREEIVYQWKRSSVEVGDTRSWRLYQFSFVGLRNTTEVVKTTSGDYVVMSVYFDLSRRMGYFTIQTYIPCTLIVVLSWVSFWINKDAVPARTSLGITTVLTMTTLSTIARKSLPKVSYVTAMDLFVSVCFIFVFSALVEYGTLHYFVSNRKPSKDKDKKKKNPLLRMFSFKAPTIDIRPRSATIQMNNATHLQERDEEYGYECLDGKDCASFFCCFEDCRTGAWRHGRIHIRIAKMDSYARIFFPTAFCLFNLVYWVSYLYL
# [4] = LC-MS/MS Method 1; assay type: in vivo, rat; conditions: for concentration at 2 weeks: Conc sulfone, LOQ 1.5 ng/mL
# Procedure, shortened: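 Rats received fipronil in diet at 5 or 10 mg/kg daily, for 14 days or one day. Urine was hydrolysed overnight at 37°C with β-glucuronidase/sulfatase in methanol/ammonium acetate pH 5.5. Urine (40 μL) was spiked with CUDA internal standard and centrifugally filtered at 20,000 g. Analysis used UPLC on C18 at 40°C with a water/acetonitrile 0.1% acetic acid gradient at 0.4 mL/min and […] ESI tandem MS.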
# [5] = LC/MS/MS Method 2; assay type: in vivo; conditions: EPA group, this study; for Conc sulfone, LOQ 10 ng/mL: rat urine; for concentration at 2 weeks: rat, urine, oral, Conc sulfone, LOQ 10 ng/mL
# Procedure, shortened: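 Urine came from fipronil-treated rats dosed at 5 or 10 mg/kg, single or repeated daily. Urine (100 μL) was precipitated with cold acetonitrile and centrifuged at 12,500 ×g for 8 min. Supernatant was mixed 1:1 with 10 mM ammonium acetate. HPLC used a C18 column at 30°C with 0.2 mM ammonium acetate methanol/acetonitrile phases, a 50–90% B gradient and flow of 0.4 rising to 0.75 mL/min, then MS/MS.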
# [6] = urine of fipronil-treated rats; ref McMahen et al. 2015; cited from earlier work
# [7] = in certain conditions; ref Gunasekara et al. 2007; cited from earlier work
# [8] = tested on: mice; conditions: 4.5 mg/kg body weight (bw)/day for 13 weeks; ref Hamernik 1998; cited from earlier work
# [9] = tested on: rats; conditions: in particular females; low doses (3.4 mg/kg bw); ref Hamernik 1998; cited from earlier work
# [10] = tested on: dogs; conditions: diet, up to 3 mg/kg bw/day; ref Hamernik 1998; Woodward 2012; cited from earlier work
# [11] = tested on: polyclonal antibodies 2265; test: Fipronil immunoassay cross-reactivity, serum 2265; assay type: binding; conditions: serum 2265, n=5; relative to fipronil
# [12] = tested on: polyclonal antibodies 2268; test: Fipronil immunoassay cross-reactivity, serum 2268; assay type: binding; conditions: serum 2268, n=4; relative to fipronil
# [13] = inhibitory effective concentration (EC50) on GABA-induced Cl- currents, pre-application at least 3 min, mean ± S.D.
structure (smiles),measurement,setting,value
N#Cc1nn(-c2c(Cl)cc(C(F)(F)F)cc2Cl)c(N)c1[S+]([O-])C(F)(F)F (stereo not drawn) [^14C-fipronil],recovery of radioactivity in the urine,[1]; repeated dosing over 14 days,14–16%
same,recovery of radioactivity in the urine,[1]; single dose at 4 mg/kg,5.6%
same,recovery of radioactivity in the urine,[1]; single high dose (150 mg/kg),22–30%
"COC(=N)c1cc(N)n(-c2c(Cl)cc(C(F)(F)F)cc2Cl)n1 [fipronil desulfinyl imidate, methyl 5-amino-1-(2,6-dichloro-4-(trifluoromethyl)phenyl)-1H-pyrazole-3-carbimidate]",mortality / insecticidal activity,[2],did not show any mortality
same,mortality / insecticidal activity,[2]; listed as imidate derivative,did not show any insecticidal activity
same,activity on GABAA α1β3γ2L receptor currents (in words),[3],approximately as potent to fipronil
same,EC50,[3]; [13],2.78 nM and 2.8 nM
N#Cc1nn(-c2c(Cl)cc(C(F)(F)F)cc2Cl)c(N)c1S(=O)(=O)C(F)(F)F [fipronil sulfone],"Conc sulfone, LOQ 1.5 ng/mL","[4]; rat urine, fipronil 5 mg/kg repeated, Method 1",14 ng/mL
same,"Conc sulfone, LOQ 1.5 ng/mL","[4]; rat urine, fipronil 5 mg/kg repeated, Method 1, listed as sulfone",17 ng/mL and 14 ng/mL
same,detection in urine samples,"[4]; rat urine, samples 42, 81 and 82",detected only in samples obtained from animals treated with fipronil repeatedly
same,concentration at 2 weeks,"[4]; rat, urine, oral, 5 mg/kg, rat urine, fipronil 5 mg/kg repeated, Method 1",17 ng/mL
same,concentration at 2 weeks,"[4]; rat, urine, oral, 10 mg/kg, rat urine, fipronil 10 mg/kg repeated, Method 1",19 ng/mL
same,concentration in urine samples,"[4]; rats treated with fipronil, over all dose groups (abstract)",around 20 ng/mL
same,"Conc sulfone, LOQ 10 ng/mL",[5]; fipronil 5 mg/kg repeated,24 ng/mL
same,"Conc sulfone, LOQ 10 ng/mL",[5]; fipronil 5 mg/kg single,< 10 ng/mL
same,"Conc sulfone, LOQ 10 ng/mL",[5]; fipronil 10 mg/kg single,< 10 ng/mL
same,concentration at 2 weeks,"[5]; 5 mg/kg, fipronil 5 mg/kg repeated",26 ng/mL
same,concentration at 2 weeks,"[5]; 10 mg/kg, fipronil 10 mg/kg repeated",23 ng/mL
same,share among urinary metabolites,"[1]; deconjugated and original rat urine, ref Powles et al. (1992)",minor constituent
N#Cc1nn(-c2c(Cl)cc(C(F)(F)F)cc2Cl)c(N)c1[S+]([O-])C(F)(F)F (stereo not drawn) [fipronil],LC50,[2]; Spodoptera frugiperda,4.1 µg/mL
same,mortality at 100 µg/mL,"[2]; Spodoptera frugiperda, 12 h",100%
same,mortality at 50 µg/mL,"[2]; Spodoptera frugiperda, 48 h",100%
same,EC50,[3]; [13],1.15 nM and 1.2 nM
same,free fipronil in urine samples,[6],no detectable amount
same,half-life (t1/2) in the environment,[7],over 100 days
same,bodyweight gain,[8],reduced bodyweight gains
same,liver weight,[9],significant increase in liver weight
same,other signs of toxicity observed,[10],"convulsions, head nodding and muscles twitching"
same,weight gain and neurological effects,[10],did not experience abnormal weight gain or severe neurological effects
"N#Cc1nn(-c2c(Cl)cc(C(F)(F)F)cc2Cl)c(N)c1O [hydroxy-fipronil, 5-Amino-1-(2,6-dichloro-4-(trifluoromethyl)phenyl)-4-hydroxy-1H-pyrazole-3-carbonitrile]","Conc FipOH, LOQ 0.4 ng/mL","[4]; rat urine, fipronil 5 mg/kg single, Method 1, listed as FipOH",23 ng/mL and 24 ng/mL
same,"Conc FipOH, LOQ 0.4 ng/mL","[4]; rat urine, fipronil 10 mg/kg single, Method 1",14 ng/mL
same,"difference in metabolite concentration, two weeks treatment vs single treatment","[4]; rat urine, same doses 5 or 10 mg/kg",80 to 700 times
same,concentration detected in the samples before and after enzymatic hydrolysis,"[4]; rat urine, β-glucuronidase/sulfatase, table S4",did not change significantly
same,concentration at 14 days,"[4]; rat, urine, oral, 10 mg/kg, Conc FipOH, LOQ 0.4 ng/mL, rat urine, fipronil 10 mg/kg repeated (14 days), Method 1",10200 ng/mL
same,concentration in the urine,"[4]; rats, single fipronil dose of 5 or 10 mg/kg",about 20 ng/mL
same,mortality / insecticidal activity,[2],did not show any mortality
same,activity on GABAA α1β3γ2L receptor currents (in words),[3],did not have a significant inhibitory effect
same,EC50,[3]; inhibitory EC50 on GABA-induced Cl- currents,~1000 nM
same,EC50,[3]; [13],1000 ± 341 nM
same,fold higher concentrations to elicit similar current inhibition,[3]; relative to fipronil and fipronil desulfinyl imidate,≤ 1000 fold
same,Cross-reactivity (CR),[11],3.2%
same,Cross-reactivity (CR),[12],0.7%
